Test results as given in ChEMBL document CHEMBL1131319, “(3R,4S)-3-[4-(4-fluorophenyl)-4-hydroxypiperidin-1-yl]chroman-4,7-diol: a conformationally restricted analogue of the NR2B subtype-selective NMDA antagonist (1S,2S)-1-(4-hydroxyphenyl)-2-(4-hydroxy-4-phenylpiperidino)- 1-propanol” (J Med Chem, 1998).
Activity calls are given as the source filed them. The rule behind the calls is not given here.

Columns and labels:
[1] = Displacement of racemic [3H]CP-101606 from rat forebrain membrane N-methyl-D-aspartate glutamate receptor 2B
[2] = molecular target: T1, Glutamate receptor ionotropic, NMDA 2B (Rattus norvegicus, UniProt Q00960); test: Ability to displace of racemic […] of [3H]CP-101606 binding to N-methyl-D-aspartate glutamate receptor 2B in rat forebrain membranes.; format: cell membranes, Membrane
T1 sequence (Q00960 whole entry): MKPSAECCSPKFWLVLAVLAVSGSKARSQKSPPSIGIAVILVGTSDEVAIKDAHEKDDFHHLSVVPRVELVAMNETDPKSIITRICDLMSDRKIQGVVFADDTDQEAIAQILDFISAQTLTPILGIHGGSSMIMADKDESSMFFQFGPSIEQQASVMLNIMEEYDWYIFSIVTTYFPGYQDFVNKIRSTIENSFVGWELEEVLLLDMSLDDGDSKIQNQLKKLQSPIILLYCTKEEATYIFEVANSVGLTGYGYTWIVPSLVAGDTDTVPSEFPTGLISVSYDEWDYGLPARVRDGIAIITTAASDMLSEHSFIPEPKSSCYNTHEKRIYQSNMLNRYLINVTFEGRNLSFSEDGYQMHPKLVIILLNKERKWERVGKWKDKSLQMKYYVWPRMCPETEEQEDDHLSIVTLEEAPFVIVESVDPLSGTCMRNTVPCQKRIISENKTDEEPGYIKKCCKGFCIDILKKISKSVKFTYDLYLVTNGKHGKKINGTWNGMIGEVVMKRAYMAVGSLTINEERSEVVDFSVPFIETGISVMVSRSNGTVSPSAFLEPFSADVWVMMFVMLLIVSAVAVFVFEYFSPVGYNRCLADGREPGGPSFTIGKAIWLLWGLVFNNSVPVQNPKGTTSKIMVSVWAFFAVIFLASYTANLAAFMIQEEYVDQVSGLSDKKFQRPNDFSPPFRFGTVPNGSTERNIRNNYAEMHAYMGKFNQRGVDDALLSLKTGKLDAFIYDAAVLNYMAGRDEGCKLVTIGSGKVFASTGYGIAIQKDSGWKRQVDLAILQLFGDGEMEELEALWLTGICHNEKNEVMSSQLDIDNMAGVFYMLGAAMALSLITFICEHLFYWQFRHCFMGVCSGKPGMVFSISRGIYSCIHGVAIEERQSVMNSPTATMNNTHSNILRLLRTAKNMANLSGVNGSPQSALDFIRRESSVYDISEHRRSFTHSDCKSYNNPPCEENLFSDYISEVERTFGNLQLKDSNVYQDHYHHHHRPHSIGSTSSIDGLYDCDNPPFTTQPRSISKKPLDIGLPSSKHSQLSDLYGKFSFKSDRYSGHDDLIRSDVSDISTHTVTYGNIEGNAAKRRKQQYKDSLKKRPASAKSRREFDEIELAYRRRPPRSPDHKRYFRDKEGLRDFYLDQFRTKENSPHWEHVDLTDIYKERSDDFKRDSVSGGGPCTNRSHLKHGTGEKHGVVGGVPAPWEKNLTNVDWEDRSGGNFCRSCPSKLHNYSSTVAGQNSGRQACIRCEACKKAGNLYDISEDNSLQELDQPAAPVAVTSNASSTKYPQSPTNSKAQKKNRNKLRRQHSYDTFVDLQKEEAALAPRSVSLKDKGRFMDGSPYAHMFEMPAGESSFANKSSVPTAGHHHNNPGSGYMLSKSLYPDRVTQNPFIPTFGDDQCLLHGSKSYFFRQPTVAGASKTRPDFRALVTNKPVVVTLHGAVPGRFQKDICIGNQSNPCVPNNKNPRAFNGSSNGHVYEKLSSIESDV

[3] = species: Rattus norvegicus; test: Compound was tested for neuroprotection against NMDA-Induced toxicity in cultured rat hippocampal neurons.; format: functional
[4] = tested on: Rattus norvegicus; test: Compound was evaluated in vivo for blockade of haloperidol induced catalepsy in rat when administered subcutaneously; format: functional; conditions: sc
How it was run: (§1)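 Rats given haloperidol were scored for catalepsy as remaining perched on an elevated bar. Test drug was given peripherally beforehand. ED50 in mg/kg ± SEM.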

[5] = tested on: Rattus norvegicus; test: Compound was evaluated in vivo for blockade of haloperidol induced catalepsy in rat when administered perorally.; format: functional; conditions: po; how it was run: as §1
[6] = molecular target: T1, Glutamate receptor ionotropic, NMDA 2B; test: Compound was evaluated for its blocking effect against N-methyl-D-aspartate glutamate receptor 2B; set-up: species or system xenopus oocytes
[7] = tested on: Mus musculus; test: Compound was evaluated in vivo for blockade of NMDA-stimulated fos induction in mouse when administered intravenously.; format: functional; conditions: iv
[8] = tested on: Rattus norvegicus; test: Compound was evaluated in vivo for blockade of haloperidol induced catalepsy in rat when administered perorally; format: functional; conditions: po; how it was run: as §1
[9] = tested on: Rattus norvegicus; test: Compound was evaluated for blockade of CSD in rats; rat protected /tested(mg/kg iv bolus+mg/kgh iv infusion) = 2/3 (0.6+0.6); format: functional, organism-based
[10] = tested on: Rattus norvegicus; test: Compound was evaluated for blockade of CSD in rats; rat protected /tested(mg/kg iv bolus+mg/kgh iv infusion) = 0/2 (0.2+0.2); format: functional, organism-based
[11] = Compound was evaluated for blockade of CSD as rats protected/ rats tested after a iv dose of 2 mg/kg followed by an infusion of 2 mg/kgh; 2/2; format: functional, organism-based
[12] = Compound was evaluated for blockade of CSD as rats protected/ rats tested after a iv dose of 0.2 mg/kg followed by an infusion of 0.2 mg/kg/h; 0/2; format: functional, organism-based
[13] = Compound was evaluated for blockade of CSD as rats protected/ rats tested after a iv dose of 0.6 mg/kg followed by an infusion of 0.6 mg/kgh; 2/3; format: functional, organism-based
[14] = species: Rattus norvegicus; test: Compound was tested for neuroprotection against NMDA-Induced toxicity in cultured hippocampal neurons.; format: functional
How it was run: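 Neuron loss was induced by NMDA or glutamate in primary rat hippocampal neuron cultures, and inhibition of that loss was measured.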

[15] = tested on: Mus musculus; test: Compound was evaluated in vivo for blockade of NMDA-stimulated fos induction in mouse; format: functional

| SMILES | IC50 [1] [nM] | IC50 ([3]; Rattus norvegicus) [nM] | other results |
| --- | --- | --- | --- |
| Oc1ccc2c(c1)OC[C@@H](N1CCC(O)(c3ccc(C(F)(F)F)cc3)CC1)[C@H]2O | 20 |  |  |
| Oc1ccc2c(c1)OC[C@@H](N1CCC(O)(c3ccc(F)cc3)CC1)C2 |  |  | IC50 [2]: 300 nM |
| Oc1ccc2c(c1)OC[C@@H](N1CCC(c3ccccc3)CC1)[C@H]2O |  | 25 |  |
| Oc1ccc2c(c1)OC1C[C@]1(N1CCC(O)(c3ccc(F)cc3)CC1)[C@H]2O (stereo not given in full) |  | 1000 |  |
| Oc1ccc2c(c1)OC[C@@H](N1CCC(O)(c3ccccc3)CC1)[C@@H]2O |  | 383 |  |
| Oc1ccc2c(c1)OC[C@H](N1CCC(O)(c3ccc(F)cc3)CC1)[C@@H]2O | 35 | 11 | ED50 [4]: 1.1 mg/kg; ED50 [5]: 6.8 mg/kg |
| Oc1ccc2c(c1)OC[C@@H](N1CCC(O)(CCc3ccccc3)CC1)[C@H]2O |  | 20 |  |
| Oc1ccc2c(c1)OC[C@@H](N1CCC(Cc3ccccc3)CC1)[C@H]2O | 130 | 160 |  |
| CO[C@H]1c2ccc(O)cc2OC[C@H]1N1CCC(O)(c2ccc(F)cc2)CC1 | > 300 |  |  |
| Oc1ccc2c(c1)OC[C@@H](N1CCC(O)(Cc3ccccc3)CC1)[C@H]2O |  | 533 |  |
| Oc1cc2c(cc1F)[C@H](O)[C@H](N1CCC(O)(c3ccc(F)cc3)CC1)CO2 | 17 | 23 |  |
| COc1ccc2c(c1)OC[C@@H](N1CCC(O)(c3ccc(F)cc3)CC1)[C@H]2O | > 300 |  |  |
| Oc1ccc2c(c1)OC[C@H](N1CCC(O)(c3ccccc3)CC1)[C@@H]2O | 107 | 108 |  |
| Oc1ccc2c(c1)OC[C@@H](N1CCC(O)(c3ccccc3)CC1)[C@H]2O (stereo in doubt; 3a) | 54 |  | IC50 [3]: 129 nM |
| Oc1ccc2c(c1)OC[C@@H](N1CCC(O)(c3ccccc3)CC1)[C@H]2O (stereo in doubt; 5a) | 31 |  | IC50 [3]: 9 nM |
| Oc1ccc2c(c1)OC[C@@H](N1CCC(O)(c3ccc(F)cc3)CC1)[C@H]2O (stereo in doubt; 10a) | 28 | 5 |  |
| Oc1ccc2c(c1)OC[C@@H](N1CCC(O)(c3ccc(F)cc3)CC1)[C@H]2O (stereo in doubt; 12a) [listing 1 of 2 here] | 18 |  | IC50 [6]: 206 nM; ED50 [4]: 0.3 mg/kg; IC50 [3]: 4 nM; ED50 [7]: 4 mg/kg; ED50 [8]: 1.2 mg/kg |
| Oc1ccc2c(c1)OC[C@@H](N1CCC(O)(c3ccc(F)cc3)CC1)[C@H]2O (stereo in doubt; 12a) [listing 2 of 2 here] |  |  | Blockade effect [9]: Partially active; Blockade effect [10]: inactive; Ratio [11]: Active; Ratio [12]: inactive; Ratio [13]: Partially active |
| C[C@@H]([C@@H](O)c1ccc(O)cc1)N1CCC(O)(c2ccccc2)CC1 [TRAXOPRODIL] | 27 |  | IC50 [14]: 11 nM; ED50 [4]: 0.4 mg/kg; ED50 [15]: 1 mg/kg |
